High-throughput results (PubChem BioAssay)
Scp-1 inhibitor: Scp-1 (human) phosphatase inhibition. Q9GZU7. Recombinant Scp1, phosphopeptide, malachite green phosphate absorbance. inhibition, % at 20 µM. 340,000 tested, 0.88% active;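 active means inhibition above about 50% at 20 µM, limit read from the data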;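 further: plate controls were DMSO wells with enzyme for no effect and wells lacking enzyme for full effect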
Target sequence (Q9GZU7 76-261 limits assumed): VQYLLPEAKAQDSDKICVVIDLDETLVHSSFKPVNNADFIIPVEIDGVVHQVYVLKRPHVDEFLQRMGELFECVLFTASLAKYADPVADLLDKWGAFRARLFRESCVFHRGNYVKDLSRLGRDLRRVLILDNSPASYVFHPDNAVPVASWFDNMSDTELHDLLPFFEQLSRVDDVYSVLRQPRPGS
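System: truncated SCP-1 phosphatase (76-261aa); medium: Tris acetate buffer pH 5.5 with MgCl2 and Tween-20; incubation: 45 min room-temperature reaction, 5 min colour, 30 min stabiliser; compound: single 20 µM dose, 1% DMSO; reagent: Phosphorylated 17-residue peptide substrate; read-out: % inhibition at 20 µM; technique: colorimetric free-phosphate detection, absorbance 630 nm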
STEP inh: inhibitors of human striatal-enriched phosphatase STEP; P54829; recombinant STEP, OMFP fluorogenic substrate, fluorescence; inhibition, % at 20 µM; 360,000 tested, 0.25% active; AID 588621;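 active means inhibition at 20 µM, scaled per plate between control wells, above about 37%, limit read from the data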;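 further: 0% = DMSO with enzyme and substrate and 100% = substrate only without enzyme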
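Test system: STEP tyrosine phosphatase / Reagent: OMFP at 25 µM / Doses: 20 µM, 1% DMSO / Read-out: percent inhibition scaled to no-enzyme and uninhibited-enzyme controls, plate-pattern corrected / Detection: FITC-channel fluorescence of OMFP product / Medium: Bis-Tris buffer pH 6.0, 2.5 mM DTT, 0.005% Tween 20 / Schedule: 20 min at room temperature, dark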
SUMO1-SIM PPI: modulators of human SUMO1-mediated protein-protein interactions; P63165; 360,000 tested, 0.33% active; AID 602429; SUMO1 binding to a labelled peptide, TR-FRET, 1 h; inhibition, % at 20 µM; in the data active means inhibition above about 37%
Target sequence (P63165 whole entry, looked up): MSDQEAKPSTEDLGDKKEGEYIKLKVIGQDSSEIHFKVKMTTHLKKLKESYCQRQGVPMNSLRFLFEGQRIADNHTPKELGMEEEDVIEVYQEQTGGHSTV
DNMT1 block: blocks human DNA methyltransferase DNMT1. DNMT1 molecular beacon, Hinp1I cleavage, fluorescence. inhibition (reported as % activation of signal), % at 10 µM. 360,000 tested, 0.83% active; in the data active means inhibition above about 50%
LMPTP block: LMPTP (human) inhibition; P24666; recombinant LMPTP-A, OMFP fluorogenic substrate, fluorescence intensity; inhibition, % at 20 µM; 360,000 tested, 0.22% active;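 active means compounds that cut the enzyme signal by at least half of the control window in the single-dose screen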;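 further: plate controls were DMSO wells with enzyme plus substrate for no effect and substrate without enzyme for full effect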
Target sequence (P24666 whole entry, looked up): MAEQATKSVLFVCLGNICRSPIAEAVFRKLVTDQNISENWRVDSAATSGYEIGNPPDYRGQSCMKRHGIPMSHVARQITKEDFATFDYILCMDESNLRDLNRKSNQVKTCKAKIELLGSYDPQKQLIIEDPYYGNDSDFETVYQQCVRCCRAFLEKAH
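Test system – LMPTP-A enzyme · Amount – LMPTP-A at 0.625 nM final in the reaction · Buffer or medium – Bis-Tris pH 6.0, DTT, detergent · Reagent – OMFP 400 µM · Doses – single 20 µM dose · Schedule – reaction 50 min, room temperature, dark · Detection – fluorescence intensity of OMFP turnover product · Evaluation – percent inhibition versus substrate-only and uninhibited controls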
Beacon interf DR: beacon fluorescence artifact, dose response counter-screen; shares compounds with DNMT1 block; molecular beacon fluorescence, spectral interference counter-screen; IC50, µM; 200 tested, under 10 active; call rule not given here
DNMT1 inh conf: confirmation of human DNMT1 inhibitors | shares compounds with DNMT1 block | DNMT1 molecular beacon HinP1I cleavage, fluorescence | inhibition, % at 10 µM | 2,300 tested, 8% active | AID 602385;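 active means average inhibition of at least 30% in the single-concentration confirmation test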
Beacon interf: counter-screen for DNMT1 inhibitors: spectral interference. shares compounds with DNMT1 block. DNMT1 molecular beacon spectral interference counterscreen, fluorescence 485/520. activation (fluorescence interference), % at 10 µM. 2,300 tested, 1% active. AID 602387;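 active means activation of at least 30% at 10 µM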;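 further: DNMT1 catalytic domain with a HinP1I cleavage step and a FAM/dabcyl DNA beacon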
Active calls of the source: *; . = no result given. Rows were chosen to be rich in hits. Some 1.7% of all compounds tested hit in one or more screens of this group.

SMILES | Scp-1 inhibitor | STEP inh | SUMO1-SIM PPI | DNMT1 block | LMPTP block | DNMT1 inh conf | Beacon interf | others
COc1ccc(S(=O)(=O)N(C)c2ccc(C(=O)N3CCCCC3)cc2)cc1OC | -2 | 2 | -3 | -1 | -1 | . | .
Cc1c(=O)n(OCc2ccccc2F)c2ccccc2[n+]1[O-] | -10 | -3 | -19 | 84* | 1 | 3 | 1
CCN1CCN(CCC(=O)Nc2ccc(Br)cc2)CC1 | 5 | 0 | 0 | -3 | -3 | . | .
O=C(CSc1nnc(SCc2ccccc2)s1)N/N=C/C=C\c1ccco1 | 82* | 3 | 13 | 88* | 28 | 9 | -1
C=C(C)[C@@H]1CCC2(C(=O)O)CC[C@]3(C)[C@H](CC[C@@H]4[C@@]5(C)CCC(=O)C(C)(C)[C@@H]5CC[C@]43C)[C@@H]12 (some centres undefined) | 4 | 1 | 2 | 55* | 2 | 1 | -8
COc1ccc(N=Cc2oc3ccc4ccccc4c3c2O)cc1 | 40 | 20 | -15 | 60* | 11 | 4 | 2
CCCCCCc1cc2cc(-c3nnc(-c4ccccc4OC)o3)c(=O)oc2cc1O | 7 | -4 | 3 | 100* | 2 | 6 | 11
COc1cc(/C=C2/SC(=O)N(Cc3ccccc3Cl)C2=O)ccc1OCc1ccncc1 | 18 | -1 | 0 | 64* | 0 | 7 | 8
COc1ccc(C2=NN(c3nc(-c4ccccc4)c(CC(=O)O)s3)C(c3ccco3)C2)cc1 (centres undefined) | 10 | -1 | 4 | 56* | 2 | 4 | 1
O=c1[nH]c(C2CCN(S(=O)(=O)c3cccc([N+](=O)[O-])c3)CC2)nc2c1nnn2Cc1ccccc1 | -8 | -2 | -12 | -1 | 0 | . | .
Cc1cc(C(=O)NCc2ccc(Cl)cc2)n(-c2ccccc2)n1 | 9 | 0 | -3 | 0 | 1 | . | .
COc1ccccc1C1=NC(c2ccc(F)cc2)N=C1C (centres undefined) | -2 | 1 | 1 | 74* | 0 | 3 | 2
CCN1C(=O)[C@H]2[C@@H](c3ccc(C)cc3)N[C@]3(CCCN(Cc4cccn4C)C3=O)[C@H]2C1=O | . | 0 | -4 | 4 | -1 | . | .
Cc1ccc(S(=O)(=O)NCCC(=O)NC2CCCCC2C)cc1 (centres undefined) | -7 | 3 | 0 | 0 | -1 | . | .
COc1ccc(N2Cc3cccc(C(=O)NC(C)CCc4ccco4)c3C2=O)cc1 (centres undefined) | 79* | 2 | 5 | 77* | 12 | 3 | 1
O=C(C1CCN(S(=O)(=O)c2ccccc2)CC1)N1CCN(c2ccccc2)CC1 | 12 | 1 | -2 | 0 | 1 | . | .
COc1cc(C2/C(=C(\O)c3ccc4c(c3)CC(C)O4)C(=O)C(=O)N2CC2CCCO2)cc(OC)c1OC (centres undefined) | -9 | -3 | 1 | 0 | -2 | . | .
CS(=O)(=O)c1ccc(NC(=O)c2cc3c(cc2Cl)N2CCCCCC2=NS3(=O)=O)cc1 | -7 | -2 | -17 | 2 | -8 | . | .
COc1cc(C=NNc2ccccc2[N+](=O)[O-])cc(OC)c1OC | . | 2 | -15 | 53* | 1 | 3 | 0
CC(C)(C)C1CCC(OCC(O)CN2CCCC2)CC1 (centres undefined) | -9 | 3 | 0 | 0 | -1 | . | .
COc1ccc(C(=O)Nc2ccccc2C(=O)Nc2cccc(C)n2)cc1 | 8 | -1 | 1 | 83* | 0 | 15 | 4
COc1ccccc1/C=C(\C#N)C(=O)c1cccn1C | -14 | 4 | -7 | 2 | -1 | . | .
Nc1nc2c(nc(SCc3ccccc3Br)n2[C@@H]2O[C@H](CO)[C@@H](O)[C@H]2O)c(=O)[nH]1 | -9 | 2 | 5 | 0 | 1 | . | .
COc1ccc(C(=O)CSc2nnc(-c3ccco3)c(-c3ccco3)n2)cc1 | 87* | 5 | 16 | 76* | 33 | 4 | 4
CCCSC1=N/C(=C\C=C\c2ccco2)C(=O)S1 | 69* | 17 | 32 | 106* | 56* | 9 | 3
SMILES | Scp-1 inhibitor | STEP inh | SUMO1-SIM PPI | DNMT1 block | LMPTP block | DNMT1 inh conf | Beacon interf | others
CSc1nnc2c3cc(C)ccc3n(Cc3ccccc3)c2n1 | 11 | 10 | -7 | 77* | 22 | -3 | -6
CCOc1cc(C#N)ccc1OCC(=O)NNC(=O)CC1CCS(=O)(=O)C1 (centres undefined) | -8 | 3 | 1 | 77* | 0 | 0 | 4
COc1ccc(CN2CC(C(=O)NCc3ccccn3)CC2=O)cc1 (centres undefined) | 10 | -1 | 0 | 2 | 1 | . | .
C=CCOc1ccc(C(c2c(C(=O)O)[nH]c3ccccc23)c2c(C(=O)O)[nH]c3ccccc23)cc1 | -19 | -4 | 15 | 86* | 2 | 14 | -1
COC(=O)[C@@]12C[C@@H](CC(=O)NCCc3ccccc3OC)C(=O)N(Cc3ccc4c(c3)OCO4)C1=CCC(C)(C)C2 | . | . | 5 | . | 4 | . | .
O=C(COC(=O)C1CC1)Nc1ccc2[nH]c(=O)[nH]c2c1 | 2 | 3 | 8 | 3 | 2 | . | .
COc1ccc(NC(=O)CSc2nnc3n2CCCCC3)cc1S(=O)(=O)N1CCOCC1 | 7 | 2 | -4 | -1 | -1 | . | .
CCOc1ccc(NC(=O)C2CCCN(c3cnccn3)C2)cc1 (centres undefined) | 1 | 1 | -7 | 2 | -1 | . | .
O=C(CSc1nnc(SCc2ccccc2)s1)N/N=C/C=C/c1ccco1 | 83* | 4 | 13 | 98* | 37 | 13 | 1
Cc1cc2oc3ccc(NCCCn4ccnc4)cc3c(=O)c2cc1C | -4 | 1 | 19 | 56* | 1 | 1 | 1
Cc1cccc(NC(=O)c2nc[nH]c2C(=O)N2CCc3ccccc3C2)c1 | -3 | 1 | 6 | -5 | 2 | . | .
O=C(N/N=C/c1ccc(O)c(Br)c1)c1cc2c(ccc3ccccc32)o1 | 1 | -2 | -1 | -4 | -1 | . | .
CCc1ccc(NC(=O)c2noc3c2CCC3)cc1 | 48 | 4 | 1 | 80* | 2 | 10 | 6
O=C(Nc1cccc(C(F)(F)F)c1)c1cc2ncc(Br)cn2n1 | 7 | 32 | 1 | 11 | 10 | . | .
COc1ccc2c(CC(=O)OCC(=O)Nc3cccc(C)c3)coc2c1 | 5 | 0 | 3 | 50* | 2 | 11 | 5
CCN(CC)C(=O)CC(c1cc(OC)c(OC)c(OC)c1)c1c(OC)cc(OC)c2c(-c3ccccc3)cc(=O)oc12 (centres undefined) | 71* | 3 | -6 | 84* | 18 | 8 | 6
O=C(NC1CCCC1)C(c1ccncc1)N(C(=O)Cn1nnc(-c2ccccc2F)n1)c1cccc(F)c1 (centres undefined) | -1 | -1 | 0 | 46 | -2 | . | .
CCOC(=O)c1c(C)[nH]c(C)c1S(=O)(=O)NCC(=O)Nc1ccccn1 | -5 | 0 | 3 | 0 | -1 | . | .
O=C(COC(=O)c1ccccc1Oc1ccccc1)NCc1ccco1 | 70* | -2 | 2 | 55* | 0 | 10 | 4
COc1cc(OC)cc(C(=O)OC(C)C(=O)NC2CCCc3ccccc32)c1 (centres undefined) | -9 | -3 | 2 | 6 | 1 | . | .
